Screens deposited in PubChem BioAssay by several laboratories.
In the library only some 3.8% were active in any assay of this set; here they are far more common.
ANO1 block: mouse TMEM16A channel inhibition, primary screen. HEK293 TMEM16A/YFP iodide influx fluorescence, ionomycin. normalized B-score (activity score, 25-100; higher = stronger inhibition) at 10 µM. 310,000 compounds, 1.2% hits. AID 588511;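 active means ratio plate-corrected score three or more library SD toward inhibition, starting fluorescence score within five deviations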;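 further: score derived from kinetic fluorescence span divided by baseline fluorescence per well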
Beta cell apopt: blocks beta cell apoptosis | INS-1E cytokine-induced death, ATP luminescence, 48 h; percent of positive-control rescue, neutral wells zero | protection from apoptosis, % (concentration not given with the values) | 300,000 compounds, 0.8% hits;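 active means Every replicate reaches about 75%, or at least half do and their mean reaches it too, limit read from the data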;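 further: higher means more ATP so stronger rescue from cytokine killing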
TMEM16A act: activators or potentiators of mouse TMEM16A chloride channel. HEK293 TMEM16A/YFP-H148Q/I152L, iodide quench fluorescence; hits give low values. B-score at 10 µM. 340,000 compounds, 0.3% hits. AID 623877;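 active means fluorescence-ratio B-score plate-corrected deviation score at least 3 library SD below zero, with starting fluorescence score within 5 deviations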;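 further: channel opened by trigger with iodide after compound preincubation; score built on the fluorescence ratio of max minus min over baseline; more negative score means more quench and so TMEM16A activation or potentiation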
MC4R antagonist: antagonists of human melanocortin 4 receptor (MC4R). MC4R-expressing cells, MTII-stimulated cAMP, LANCE TR-FRET. inhibition, % at 6.5 µM. 360,000 compounds, 0.48% hits. AID 540295;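 active means inhibition above its plate's cutoff, the mean of tested wells on that plate plus 3 SD, cut at about 29% in these data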
Target sequence (P32245 whole entry, looked up): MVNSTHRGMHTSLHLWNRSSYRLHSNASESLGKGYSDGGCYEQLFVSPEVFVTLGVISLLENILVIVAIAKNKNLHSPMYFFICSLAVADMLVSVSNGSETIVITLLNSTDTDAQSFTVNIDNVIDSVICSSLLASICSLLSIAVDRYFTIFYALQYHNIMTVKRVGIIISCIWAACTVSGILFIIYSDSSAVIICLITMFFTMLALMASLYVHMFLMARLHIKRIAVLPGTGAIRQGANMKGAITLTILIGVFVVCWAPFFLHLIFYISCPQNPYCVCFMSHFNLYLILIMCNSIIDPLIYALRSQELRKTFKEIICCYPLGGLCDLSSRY
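Assay system: human MC4R-expressing U2OS cells; reagent: Melanotan II stimulation of cells; dosing: 6.5 µM single dose; timing: compound 30 min, challenge 1 h, detection 1 h; signal: TR-FRET cAMP assay; replicates: one well per compound, no replicates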
MC4R barr agon: agonists of human melanocortin 4 receptor (MC4R) beta-arrestin | P32245 | U2OS MC4R beta-arrestin complementation, luminescence; percent of melanotan II response, DMSO zero | activation, % at 8.9 µM | 360,000 compounds, 0.98% hits | AID 540308;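 active means activation above a per-plate cutoff, the mean activation of sample wells on that plate plus 3 SD, cut at about 8% in these data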
CSC inhib: blocks cancer stem cells | cancer stem cell-like cells viability, luminescence | inhibition, % at 7.5 µM | 300,000 compounds, 1.1% hits | AID 2717; in the data active means inhibition above about 75%; tested in HMLE shEcad cells
TMEM16A reconf: TMEM16A (mouse) chloride channel inhibition, re-confirmation; shares compounds with ANO1 block; HEK293 TMEM16A/YFP-H148Q, iodide quench fluorescence; ionomycin added to raise cell calcium; inhibition, % at 10 µM; 2,300 compounds, 39% hits;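 active means mean duplicate percent inhibition, scaled so buffer wells are 0 and the reference blocker 100, over three buffer SD above buffer mean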
HEK293 Ca mobil: counter-screen for TMEM16A inhibitors: effect on calcium mobilization | calcium response (% of ionomycin), % at 10 µM | 2,300 compounds, 2% hits | AID 652231 | TMEM16A/YFP HEK293, Fluo4 calcium mobilization | shares compounds with ANO1 block;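 active means duplicate-averaged calcium signal over 20% of the ionomycin maximum, relative to buffer baseline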;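 further: each well's signal is peak minus trough fluorescence divided by its pre-addition baseline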
Parental YFP cnt: parental YFP-HEK293 iodide quench counter-screen activity. shares compounds with ANO1 block. ionomycin. YFP ratio F(max-min)/F0 at 10 µM. 2,300 tested, under 10 active;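 active means yellow fluorescent protein signal ratio exceeding the buffer control mean by over 5 SD of those controls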;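 further: ratio is mean of duplicate wells from kinetic YFP trace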
ClC-1 inh: blocks the rat ClC-1 voltage-dependent chloride channel; shares compounds with ANO1 block; CHO ClC-1-YFP, iodide influx fluorescence quench; iodide control reads 0, buffer control 100; ratio percent, % at 10 µM; 2,300 tested, under 10 active;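 active means duplicate-mean ratio percent above the mean of iodide-only control wells, which defines zero, plus 5 of their SD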;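 further: higher percent means stronger block of ClC-1 iodide influx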
Of the large screens only hits and unclear results are named; the others gave an inactive call (follow-up assays come after a bar, where shown).

CC(C)(C)c1ccc(C(=O)NCCC(=O)Nc2cc(Cl)ccc2N2CCOCC2)cc1	none (no result: ANO1 block)
CCC(C)Oc1nc(C)cc(C)c1S(=O)(=O)c1ccccc1C (centres undefined)	ANO1 block 100 | TMEM16A reconf inactive | HEK293 Ca mobil inactive | Parental YFP cnt inactive | ClC-1 inh inactive
COc1ccc2c(c1)CC/C(=C\Nc1ccc3c(c1)OCO3)C2=O	ANO1 block 25 | TMEM16A reconf inactive | HEK293 Ca mobil inactive | Parental YFP cnt inactive | ClC-1 inh inactive
Cn1nc(-c2ccc(Cl)cc2)cc1NC(=O)Nc1ccccc1	none
CCOC(=O)c1c(NC(=O)CSc2nnc(Cc3ccccc3)o2)sc(C(C)=O)c1C	ANO1 block 25 | TMEM16A reconf 16% | HEK293 Ca mobil inactive | Parental YFP cnt inactive | ClC-1 inh inactive
COc1ccc(/C=C/c2nc(-c3ccccc3O)n[nH]2)cc1OC	ANO1 block 25 | TMEM16A reconf inactive | HEK293 Ca mobil inactive | Parental YFP cnt inactive | ClC-1 inh inactive
COc1cc(Br)c(/C=C/c2ccc3cccc(O)c3n2)cc1OC	none
N#Cc1nc(Cc2cccc3ccccc23)oc1NCc1ccc(F)cc1	ANO1 block 100 | TMEM16A reconf inactive | HEK293 Ca mobil inactive | Parental YFP cnt inactive | ClC-1 inh inactive
CC(C)Cc1csc(NC(=O)C(C)C)c1C(=O)O	none
Cn1ccsc1=NC(=O)c1cccc(C#N)c1	none
COc1ccccc1NC(=O)Cn1c(C)nc2c(sc(=S)n2Cc2ccco2)c1=O	none
O=C(Oc1ccc2ccccc2c1Cl)N1CCCCCC1	ANO1 block 25 | TMEM16A reconf inactive | HEK293 Ca mobil inactive | Parental YFP cnt inactive | ClC-1 inh inactive
NS(=O)(=O)c1cccc(NC(=O)CSc2nc3nc(-c4cccs4)cc(C(F)(F)F)c3c(=O)[nH]2)c1	none
CCn1c(SCC(=O)Nc2nc(-c3ccccc3)cs2)nnc1-c1ccccc1O	ANO1 block 100 | TMEM16A reconf 36% | HEK293 Ca mobil inactive | Parental YFP cnt inactive | ClC-1 inh inactive
Cc1cc(Br)ccc1NC(=O)CNC(=O)CSc1ncccn1	none (no result: ANO1 block)
Cc1ccc(C2CC2C(=O)NNC(=S)Nc2cccc(Cl)c2)cc1 (centres undefined)	ANO1 block 25 | TMEM16A reconf 23% | HEK293 Ca mobil inactive | Parental YFP cnt inactive | ClC-1 inh inactive
Cc1[nH]n(-c2ccc(Br)cc2)c(=O)c1/C=N/NC(=O)c1ccccc1	ANO1 block 100, Beta cell apopt 104.2, CSC inhib 80.1 | TMEM16A reconf 21.0% | HEK293 Ca mobil inactive | Parental YFP cnt inactive | ClC-1 inh inactive
Cc1ccc(C(=O)Nc2ncc([N+](=O)[O-])s2)cc1	ANO1 block 25 | TMEM16A reconf 50% | HEK293 Ca mobil inactive | Parental YFP cnt inactive | ClC-1 inh inactive
COc1ccc(N2CCn3c2nc2c3c(=O)n(CCCc3ccccc3)c(=O)n2C)c(OC)c1	ANO1 block 100 | TMEM16A reconf 22% | HEK293 Ca mobil inactive | Parental YFP cnt inactive | ClC-1 inh inactive
c1ccc(Oc2cccc(OCCCCSc3ncccn3)c2)cc1	ANO1 block 100 | TMEM16A reconf inactive | HEK293 Ca mobil inactive | Parental YFP cnt inactive | ClC-1 inh inactive
N#CC1=C(N)NC(SCC(=O)c2ccccc2)=C(C#N)C12CCCC2	none
O=C(CCc1ccc(S(=O)(=O)N2CCOCC2)cc1)Oc1ccccc1	ANO1 block 25 | TMEM16A reconf inactive | HEK293 Ca mobil inactive | Parental YFP cnt inactive | ClC-1 inh inactive
O=C(O)[C@H](Cc1ccccc1)N1C(=O)c2ccncc2C1=O	ANO1 block 100 | TMEM16A reconf inactive | HEK293 Ca mobil inactive | Parental YFP cnt inactive | ClC-1 inh inactive
Nc1nc(Cl)cc(N2CCC(c3cc(-c4ccc(Cl)cc4Cl)n[nH]3)CC2)n1	ANO1 block 100 | TMEM16A reconf inactive | HEK293 Ca mobil inactive | Parental YFP cnt inactive | ClC-1 inh inactive
O=C(Cc1ccc(Cl)cc1)OCC(=O)N1CCCCCC1	none (no result: ANO1 block)
CC(=O)Nc1cccc(-c2cc(C)c3cc4c(cc3n2)OCO4)c1	none (no result: ANO1 block, Beta cell apopt, CSC inhib)
COc1ccc(NC(=O)NCc2cccnc2)cc1	none
CCOP(=O)(c1c(F)c(F)c(F)c(F)c1F)C(O)c1ccccc1 (centres undefined)	ANO1 block 25 | TMEM16A reconf 31.0% | HEK293 Ca mobil inactive | Parental YFP cnt inactive | ClC-1 inh inactive
COC(=O)C1CCN(c2cc(=O)n(-c3ccccc3Cl)c(=O)[nH]2)CC1	ANO1 block 100 | TMEM16A reconf inactive | HEK293 Ca mobil inactive | Parental YFP cnt inactive | ClC-1 inh inactive
CC(C)(C)c1ccc(-c2n[nH]c(=S)n2Cc2ccccc2)cc1	none
CC(=O)NC(=S)Nc1ccc(NC(=O)c2cccs2)cc1	none
O=C(Nc1ncc([N+](=O)[O-])s1)c1ccco1	none
COCCNc1nc(NCc2ccc(NC(C)=O)cc2)c2sc(-c3ccccc3)cc2n1	none (no result: ANO1 block, Beta cell apopt, TMEM16A act, CSC inhib)
COc1ccccc1N1CCN(Cc2ccco2)CC1	ANO1 block 25 | TMEM16A reconf inactive | HEK293 Ca mobil inactive | Parental YFP cnt inactive | ClC-1 inh inactive
O=C(c1ccc2ccccc2c1)C1CCCN(S(=O)(=O)c2cccnc2)C1 (centres undefined)	ANO1 block 100 | TMEM16A reconf 18% | HEK293 Ca mobil inactive | Parental YFP cnt inactive | ClC-1 inh inactive
Cc1cc(C)nc(NCC(O)CNc2ccccc2Cl)n1 (centres undefined)	ANO1 block 25 | TMEM16A reconf 36% | HEK293 Ca mobil inactive | Parental YFP cnt inactive | ClC-1 inh inactive
CN1CCN(Cc2nc3ccccc3c(=O)n2Cc2nc(-c3cccc([N+](=O)[O-])c3)cs2)CC1	none (no result: ANO1 block, Beta cell apopt, CSC inhib)
Clc1ccccc1C=NNc1ccccn1	none (no result: ANO1 block, Beta cell apopt, CSC inhib)
CNc1ncnc2c1ncn2[C@H]1CN(Cc2ccncc2)C[C@@H](CO)O1	none (no result: ANO1 block, Beta cell apopt, TMEM16A act, CSC inhib)
CCOc1cc(Br)cc(/C=N/NC(=O)c2cccnc2)c1O	none
